Experimental data as given in paper PMC7007868 (Molecular cancer therapeutics, 2019).
Like-named read-outs stand apart in the source and are kept apart here.

How the values were obtained:
Modified Irwin assay = type: in vivo, mouse; conditions: days 0, 8, 15; for modified Irwin battery, autonomic and somatomotor function: B6 flank MPNST mice, oxotremorine 0.5 mg/kg s.c. once
Procedure, shortened: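 B6 flank MPNST mice on the 14-day efficacy dosing regimen or vehicle were scored blind on a modified Irwin autonomic/somatomotor battery on days 0, 8 and 15, including hang time (s) from an inverted wire. A separate cohort (n=5) received oxotremorine 0.5 mg/kg s.c. 30 min before testing as assay control. Scores were averaged and normalized to day-0 vehicle; grip times were compared by multiple t-tests.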

[1] = system: human MPNST cells (sNF96.2); experiment: Glutamine titration, alamar blue growth; type: cell-based; conditions: SNF96.2, 72 h, read-out: EC50 of glutamine to rescue growth
Procedure, shortened: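 sNF96.2 cells were plated at 1500–2000 cells/well in standard medium. The next day the medium was replaced with glutamine-free medium made with dialyzed FBS, and fixed glutamine concentrations were added across the plate. After 72 h, growth was read by alamar blue fluorescence at 590 nm as percent growth (± S.D.).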

[2] = system: immortalized Schwann cells (ipn02.32λ); experiment: Glutamine titration, alamar blue growth; type: cell-based; conditions: Homo sapiens, 72 h, read-out: EC50 of glutamine to rescue growth
[3] = system: human MPNST cells (sNF96.2); experiment: Alamar blue viability dose response; type: cell-based; conditions: SNF96.2, 72 h, read-out: IC50 growth inhibition
Procedure, shortened: (§1)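 Human MPNST cells and immortalized Schwann cells were grown at 37°C in humidified 5% CO2 and exposed to test compound for 72 h. Viability was read by alamar blue fluorescence at 590 nm and expressed as percent viable relative to untreated controls. Data are given ± S.D.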

MPNST cells sNF02.2 = experiment: Alamar blue viability dose response; type: cell-based, human; conditions: read-out: IC50 growth inhibition
[4] = system: immortalized Schwann cells (ipn02.32λ); experiment: Alamar blue viability dose response; type: cell-based, human; conditions: 72 hours drug treatment
Procedure, shortened: as §1

[5] = Parallel artificial membrane permeation assay; type: in vitro ADME; conditions: PAMPA
[6] = doses over 0.6 mg/kg daily, by treatment days 6–7; cited from earlier work
FGAR amidotransferase = conditions: cited from earlier work
[7] = system: refractory pediatric sarcomas; conditions: prolonged infusion; cited from earlier work
[8] = Plasma stability of JHU395, 60 min at 37°C; type: in vitro ADME; conditions: one hour incubation, plasma of multiple species including humans
[9] = system: human MPNST cells (sNF96.2) in human plasma; experiment: Tumor cell-to-plasma partitioning; type: in vitro ADME
Procedure, shortened: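 sNF96.2 cells were washed twice in PBS and resuspended in human plasma at 7.5 million cells/mL. Test compound was spiked at 20 µM and incubated 1 h at 37°C, then spun at 1000 × g for 5 min at 4°C. Plasma and PBS-washed cell pellets were stored at -80°C, and intact prodrug and released glutamine antagonist were measured by LC-MS/MS as percent of total. Mean ± S.E.M.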

[10] = JHU395 pharmacokinetic analysis; type: in vivo, mouse
[11] = Dose tolerance in non-tumored NPcis mice; type: in vivo, mouse; conditions: 1.2 mg/kg p.o. × 5 days then 0.5 mg/kg p.o. daily, over thirty days
murine flank MPNST = experiment: Efficacy in murine flank MPNST model; type: in vivo, mouse; conditions: 1.2 mg/kg p.o. × 5 days, 0.5 mg/kg × 9 days; vehicle 1695 mm^3; p≤0.05
glutamine utilization = experiment: Quantitative glutamine analysis in tumor and plasma; type: in vivo, mouse
[12] = GI, hepatic and brain toxicity assessment during 14 days oral dosing; type: in vivo, mouse
Procedure, shortened: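 Flank MPNST mice were dosed orally for 14 days on the efficacy regimen against vehicle (n=9) and weighed thrice weekly as percent change from start. In a subset (n=3–4/condition), jejunum was fixed overnight in 10% neutral buffered formalin, paraffin-embedded, sectioned at ~5 µm and H&E-stained. A veterinary pathologist examined the sections for apoptotic figures and crypt architecture.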

[13] = system: de novo purine biosynthesis (FGAR); experiment: Quantitative FGAR analysis in tumors; type: in vivo, mouse; conditions: JHU395 1.2 mg/kg p.o.
Procedure, shortened: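 B6 flank MPNST mice (n=8/group) were given vehicle or 1.2 mg/kg/dose p.o. for five days. Tumors were snap frozen, homogenized in methanol with 10 µM deuterated N-acetylaspartic acid internal standard (5 µL/mg) and centrifuged at 16,000 × g for 5 min. Supernatants were run by UHPLC–orbitrap full-MS negative mode against an FGAR standard curve in untreated tumor ([…]). Group means were compared by t-test.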

[14] = system: glutamine incorporation in murine flank MPNST; experiment: In vivo stable isotope flux analysis; set-up: species or system mouse; conditions: 1.2 mg/kg/dose p.o. for five days; m+1, m+2 (IMP, AMP), m+3 (GMP)
Procedure, shortened: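 B6 flank MPNST mice received vehicle or test compound at 1.2 mg/kg/dose p.o. for five days. On harvest day they were dosed orally, then 30 min later given three 0.2 ml tail-vein injections of 200 mM ¹⁵N₂-glutamine, 15 min apart. Tumors were flash frozen, extracted in cold 80% methanol, dried and redissolved in 50% acetonitrile. Analysis was by C18 ion-pair (tributylamine) LC-Q-TOF MS with natural-abundance correction.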

[15] = swine and human plasma, at 1 hour; cited from earlier work
[16] = swine, cited from earlier work
MPNST xenograft = conditions: single agent, twice-daily dosed; cited from earlier work
[17] = 20 μM JHU395, one hour, sNF96.2 cells in human plasma
[18] = B6 mice, thirty minutes after JHU395 1.2 mg/kg oral
[19] = flank tumored mice, JHU395 1.2 mg/kg oral

O=C1CCCN1CC#CCN1CCCC1 [oxotremorine, reference compound]
modified Irwin battery, autonomic and somatomotor function (Modified Irwin assay): induced significant adverse effects

NC(=O)CC[C@H](N)C(=O)O [glutamine]
EC50 [1]: 209 µM
EC50 [2]: 64.5 µM

[N-]=[N+]=CC(=O)CC[C@H](N)C(=O)O [DON, 6-diazo-5-oxo-L-norleucine, reference compound]
IC50 [3]: 9.8 µM
IC50 (MPNST cells sNF02.2; Homo sapiens, 72 h): 2.4 µM
effect on growth of immortalized Schwann cells [4]: minimally affected
Papp at 5 h, 20 μM ([5]; pH 7): 0.0095 ×10⁻⁶ cm/s
weight loss [6]: ~20%
concentration inhibiting the enzyme that converts FGAR to FGAM (FGAR amidotransferase): low micromolar levels

Sc1ncnc2nc[nH]c12 [6-MP, 6-mercaptopurine]
disease stabilization [7]: approximately 25%

CC(C)OC(=O)[C@H](CCC(=O)C=[N+]=[N-])NC(=O)OC(OC(=O)C(C)(C)C)c1ccccc1 (some centres unmarked) [JHU395]
IC50 (MPNST cells sNF02.2; sNF02.2, 72 hours drug treatment): 1.5 µM
effect on growth of immortalized Schwann cells [4]: minimally affected
apparent permeability Papp ([5]; 20 μM, pH 7.0, 5 h, room temperature): 5.707 ×10⁻⁶ cm/s
JHU395 remaining intact in plasma [8]: Over 80%
share of total DON measured in cells [9, 17]: 92%
share of total DON measured in plasma [9, 17]: 8%
intact JHU395 in MPNST cells ([9]; after one hour): minimal
intact JHU395 in plasma ([9]; after one hour): detected
DON in jejunum [10, 18]: 0.18 nmol/g
DON in plasma [10, 18]: 0.91 nmol/mL
small intestine-to-plasma DON ratio [10, 18]: 0.20
DON plasma AUC [10, 19]: 0.977 µM·h
DON tumor AUC [10, 19]: 2.496 nmol·h/g
DON tumor Cmax [10, 19]: 1.8 nmol/g
accumulation of DON in GI tissue versus plasma ([10]; mice, full time-dependent pharmacokinetic analysis): no accumulation
tolerability of dosing regimen [11]: well-tolerated
tumor volume at end of treatment (murine flank MPNST): 1045 mm^3
plasma glutamine (glutamine utilization; flank MPNST mice, vehicle 475 nmol/ml, p≤0.0001): 729 nmol/mL
tumor glutamine (glutamine utilization; flank MPNST mice, vehicle 1293 nmol/g, p≤0.001): 2096 nmol/g
increase in plasma glutamine (glutamine utilization; non-tumored mice, versus vehicle): 25%
plasma glutamine (glutamine utilization; non-tumored mice, vehicle 830 nmol/ml, p≤0.01): 1036 nmol/mL
change from starting weight ([12]; flank MPNST mice, 14 days oral dosing): ≤ 10%
jejunal histology versus vehicle ([12]; subset of animals, after 14 days oral dosing): No differences
brain histology postmortem ([12]; subset of brains, after 14 days oral dosing): no gross changes nor cortical vacuolization
modified Irwin battery, autonomic and somatomotor function (Modified Irwin assay): performed similarly
grip time from an inverted wire (Modified Irwin assay): unaffected
fold increase of tumor FGAR versus vehicle [13]: 75 fold
tumor FGAR ([13]; vehicle 3.4 nmol/g, p≤0.01): 254.4 nmol/g
^15N2-glutamine isotopologue enrichment in IMP, AMP, GMP versus vehicle [14]: significantly lower enrichment
prodrug remaining intact in plasma [15]: 83–88%
DON brain-to-plasma ratio ([16]; DON or JHU395-derived DON): 1.38
DON exposure in plasma AUC0→t ([16]; equimolar dose of DON or JHU395): 5.7 µM·h
enhancement of DON brain-to-plasma ratio (JHU395 vs DON) [16]: 9.3

O=C(Cc1cccc(OC(F)(F)F)c1)Nc1ccc(CCCCc2nnc(NC(=O)Cc3ccccn3)s2)nn1 [CB-839]
MPNST xenograft growth (MPNST xenograft): partially decreased
